ChEMBL document CHEMBL2407075, “Sulphonamido-quinoxalines: search for anticancer agent” (Eur J Med Chem, 2013)

How the values were obtained:
Assay type in all cases: functional
[1] = test system: SK-MEL-28; assay: Growth inhibition of human SK-MEL-28 cells assessed as cell growth at 10^-5 M after 48 hrs by sulforhodamine B assay; details: SK-MEL-28, 48 h, read-out: Activity
[2] = test system: IGROV-1; assay: Growth inhibition of human IGROV1 cells after 48 hrs by sulforhodamine B assay; details: IGROV-1, 48 h; for CC50: read-out: LC50 (the source's name)
Outline: (§1)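 Adherent cells in RPMI 1640 with 5% FBS and 2 mM L-glutamine were plated at 5000–40,000 cells/well and grown 24 h. Five concentrations (0.01–100 µM, DMSO stock) were added for 48 h at 37 °C. Cells were fixed with cold TCA (10% final) and stained with SRB, read at 515 nm. GI50 came from log concentration–growth curves against time-zero and control plates.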

[3] = test system: SK-MEL-2; assay: Growth inhibition of human SK-MEL-2 cells assessed as cell growth at 10^-8 M after 48 hrs by sulforhodamine B assay; details: SK-MEL-2, 48 h, read-out: Activity
[4] = test system: MCF7; assay: Growth inhibition of human MCF7 cells assessed as cell growth at 10^-4 M after 48 hrs by sulforhodamine B assay; details: MCF7, 48 h, read-out: Activity
[5] = test system: BT-549; assay: Growth inhibition of human BT549 cells assessed as cell growth at 10^-5 M after 48 hrs by sulforhodamine B assay; details: BT-549, 48 h, read-out: Activity
Outline: (§2)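 Five-dose NCI-60 run (0.01, 0.1, 1, 10 and 100 µM, as 10-fold dilutions from a DMSO stock made at 400× the top final level). Cells were grown in RPMI 1640 with 5% FBS and 2 mM glutamine and plated for 24 h. They were then exposed for 48 h at 37 °C and 5% CO2. TCA fixation was followed by SRB staining with A515 read-out. Percent growth was taken relative to time-zero and control plates.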

[6] = test system: NCI-H226; assay: Growth inhibition of human NCI-H226 cells assessed as cell growth at 10^-4 M after 48 hrs by sulforhodamine B assay; details: NCI-H226, 48 h, read-out: Activity
[7] = test system: COLO 205; assay: Growth inhibition of human COLO205 cells assessed as cell growth at 10^-5 M after 48 hrs by sulforhodamine B assay; details: COLO 205, 48 h, read-out: Activity; outline: as §2
[8] = test system: RXF 393; assay: Growth inhibition of human RXF393 cells assessed as cell growth at 10^-6 M after 48 hrs by sulforhodamine B assay; details: RXF 393, 48 h, read-out: Activity
[9] = test system: SF-539; assay: Growth inhibition of human SF539 cells assessed as cell growth at 10^-6 M after 48 hrs by sulforhodamine B assay; details: SF-539, 48 h, read-out: Activity
[10] = test system: MCF7; assay: Growth inhibition of human MCF7 cells assessed as cell growth at 10^-6 M after 48 hrs by sulforhodamine B assay; details: MCF7, 48 h, read-out: Activity
[11] = test system: Malme-3M; assay: Growth inhibition of human MALME-3M cells assessed as cell growth at 10^-7 M after 48 hrs by sulforhodamine B assay; details: read-out: Activity
[12] = test system: A549; assay: Growth inhibition of human A549/ATCC cells assessed as cell growth at 10^-7 M after 48 hrs by sulforhodamine B assay; details: A549, 48 h, read-out: Activity; outline: as §2
[13] = test system: LOX IMVI; assay: Growth inhibition of human LOXIMVI cells after 48 hrs by sulforhodamine B assay; outline: as §1
[14] = test system: SK-MEL-28; assay: Growth inhibition of human SK-MEL-28 cells assessed as cell growth at 10^-7 M after 48 hrs by sulforhodamine B assay; details: SK-MEL-28, 48 h, read-out: Activity
[15] = test system: T47D; assay: Growth inhibition of human T47D cells assessed as cell growth at 10^-6 M after 48 hrs by sulforhodamine B assay; details: read-out: Activity
[16] = test system: HCT-116; assay: Growth inhibition of human HCT116 cells after 48 hrs by sulforhodamine B assay; details: HCT-116, 48 h; for CC50: read-out: LC50 (the source's name)
Outline: (§3)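 Five-dose screen at NCI. Cells in RPMI 1640 with 5% FBS and 2 mM L-glutamine, seeded at 5000–40,000 cells/well and grown 24 h at 37 °C, 5% CO2 before dosing, with time-zero plates TCA-fixed. Drug diluted from DMSO stock to 0.01, 0.1, 1, 10 and 100 µM final, 48 h. Cells fixed with cold TCA (10% final), stained with 0.4% SRB and read at 515 nm. Percent growth from Tz, control and test absorbances; GI50, TGI and LC50 from dose-response curves.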

[17] = test system: CCRF-CEM; assay: Growth inhibition of human CCRF-CEM cells assessed as cell growth at 10^-4 M after 48 hrs by sulforhodamine B assay; details: read-out: Activity
[18] = test system: MOLT-4; assay: Growth inhibition of human MOLT4 cells assessed as cell growth at 10^-6 M after 48 hrs by sulforhodamine B assay; details: MOLT-4, 48 h, read-out: Activity
[19] = test system: K562; assay: Growth inhibition of human K562 cells assessed as cell growth at 10^-5 M after 48 hrs by sulforhodamine B assay; details: K562, 48 h, read-out: Activity
[20] = test system: SK-MEL-28; assay: Growth inhibition of human SK-MEL-28 cells after 48 hrs by sulforhodamine B assay; details: SK-MEL-28, 48 h; for CC50: read-out: LC50 (the source's name); outline: as §1
[21] = test system: IGROV-1; assay: Growth inhibition of human IGROV1 cells assessed as cell growth at 10^-4 M after 48 hrs by sulforhodamine B assay; details: IGROV-1, 48 h, read-out: Activity; outline: as §3
[22] = test system: RXF 393; assay: Growth inhibition of human RXF393 cells assessed as cell growth at 10^-8 M after 48 hrs by sulforhodamine B assay; details: RXF 393, 48 h, read-out: Activity
[23] = test system: SK-MEL-2; assay: Growth inhibition of human SK-MEL-2 cells assessed as cell growth at 10^-7 M after 48 hrs by sulforhodamine B assay; details: SK-MEL-2, 48 h, read-out: Activity
[24] = test system: SR; assay: Growth inhibition of human SR cells assessed as cell growth at 10^-7 M after 48 hrs by sulforhodamine B assay; details: read-out: Activity
[25] = Growth inhibition of human NCI-ADR-RES cells after 48 hrs by sulforhodamine B assay; details: for CC50: read-out: LC50 (the source's name); outline: as §1
[26] = test system: CCRF-CEM; assay: Growth inhibition of human CCRF-CEM cells assessed as cell growth at 10^-7 M after 48 hrs by sulforhodamine B assay; details: read-out: Activity
[27] = test system: UO-31; assay: Growth inhibition of human UO31 cells assessed as cell growth at 10^-4 M after 48 hrs by sulforhodamine B assay; details: UO-31, 48 h, read-out: Activity
[28] = test system: DU-145; assay: Growth inhibition of human DU145 cells assessed as cell growth at 10^-4 M after 48 hrs by sulforhodamine B assay; details: DU-145, 48 h, read-out: Activity; outline: as §2
[29] = test system: A498; assay: Growth inhibition of human A498 cells assessed as cell growth at 10^-5 M after 48 hrs by sulforhodamine B assay; details: A498, 48 h, read-out: Activity; outline: as §2
[30] = test system: UO-31; assay: Growth inhibition of human UO31 cells assessed as cell growth at 10^-6 M after 48 hrs by sulforhodamine B assay; details: UO-31, 48 h, read-out: Activity
[31] = test system: SK-MEL-5; assay: Growth inhibition of human SK-MEL-5 cells after 48 hrs by sulforhodamine B assay; details: SK-MEL-5, 48 h
[32] = test system: MDA-MB-231; assay: Growth inhibition of human MDA-MB-231 cells after 48 hrs by sulforhodamine B assay; details: MDA-MB-231, 48 h

| Compound | growth at 10 µM [1] [%] | TGI [2] [µM] | CC50 [2] [µM] | growth at 0.01 µM [3] [%] | growth at 100 µM [4] [%] | growth at 10 µM [5] [%] | growth at 100 µM [6] [%] | growth at 10 µM [7] [%] | growth at 1 µM [8] [%] | growth at 1 µM [9] [%] | growth at 1 µM [10] [%] | growth at 0.1 µM [11] [%] | growth at 0.1 µM [12] [%] | growth at 1 µM [15] [%] | TGI [16] [µM] | CC50 [16] [µM] | growth at 1 µM [18] [%] | growth at 10 µM [19] [%] | TGI [20] [µM] | CC50 [20] [µM] | also measured |
| --- | --- | --- | --- | --- | --- | --- | --- | --- | --- | --- | --- | --- | --- | --- | --- | --- | --- | --- | --- | --- | --- |
| O=S(=O)(Nc1ccc(Cl)cc1)c1ccc2nc(-c3ccccc3)c(-c3ccccc3)nc2c1 | 21 | > 100 | > 100 | 93 | 76 | -20 | 73 | -11 | 98 | 101 | 93 | 99 | 97 | 69 | > 100 | > 100 | 86 | 11 | > 100 | > 100 | TGI [13]: > 100 µM; CC50 ([13]; read-out: LC50 (the source's name)): > 100 µM; growth at 0.1 µM [14]: 96%; growth at 100 µM [17]: 64%; growth at 100 µM [21]: 73%; growth at 0.01 µM [22]: 97%; growth at 0.1 µM [23]: 99%; growth at 0.1 µM [24]: 88%; TGI [25]: > 100 µM; CC50 [25]: > 100 µM; growth at 0.1 µM [26]: 91%; growth at 100 µM [27]: 75%; growth at 100 µM [28]: 65%; growth at 10 µM [29]: -5%; growth at 1 µM [30]: 90% |
| O=S(=O)(Nc1ccccn1)c1ccc2nc(-c3ccccc3)c(-c3ccccc3)nc2c1 | 19 | > 100 | > 100 | 99 | 40 | -34 | 70 | -73 | 96 | 96 | 87 | 107 | 98 | 54 | > 100 | > 100 | 80 | 9 | > 100 | > 100 | GI50 [31]: 1.46 µM; GI50 [32]: 1.82 µM; GI50 [16]: 2.17 µM; growth at 100 µM [21]: 63%; growth at 0.01 µM [22]: 105%; growth at 0.1 µM [24]: 89%; CC50 [25]: > 100 µM; growth at 100 µM [27]: 59%; growth at 100 µM [28]: 59%; growth at 10 µM [29]: -8%; growth at 1 µM [30]: 85% |
